The M2OR odorant receptor database

Assays:
Details in all cases: stereoisomer not certain
UniProt E9PVX1 = biological target: T1, UniProt E9PVX1
T1 sequence (whole entry): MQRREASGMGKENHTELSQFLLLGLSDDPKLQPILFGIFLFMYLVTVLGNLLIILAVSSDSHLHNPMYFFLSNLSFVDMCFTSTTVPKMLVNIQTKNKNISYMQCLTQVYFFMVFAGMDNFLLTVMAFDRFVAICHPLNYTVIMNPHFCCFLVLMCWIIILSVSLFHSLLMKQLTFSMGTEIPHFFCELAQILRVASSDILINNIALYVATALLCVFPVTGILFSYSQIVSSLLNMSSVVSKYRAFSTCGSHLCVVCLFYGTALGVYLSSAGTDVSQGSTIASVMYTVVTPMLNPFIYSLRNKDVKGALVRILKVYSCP
Procedure, shortened: (§1)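 Whether a receptor–molecule pair is responsive (active) rests on the original authors' judgment that its measured signal was statistically different from baseline. Pairs without that judgment are non-responsive (inactive). Sources used varied assay methods, commonly transient luciferase assays in mammalian cell lines.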

UniProt E9PZ66 = biological target: T2, UniProt E9PZ66
T2 sequence (whole entry): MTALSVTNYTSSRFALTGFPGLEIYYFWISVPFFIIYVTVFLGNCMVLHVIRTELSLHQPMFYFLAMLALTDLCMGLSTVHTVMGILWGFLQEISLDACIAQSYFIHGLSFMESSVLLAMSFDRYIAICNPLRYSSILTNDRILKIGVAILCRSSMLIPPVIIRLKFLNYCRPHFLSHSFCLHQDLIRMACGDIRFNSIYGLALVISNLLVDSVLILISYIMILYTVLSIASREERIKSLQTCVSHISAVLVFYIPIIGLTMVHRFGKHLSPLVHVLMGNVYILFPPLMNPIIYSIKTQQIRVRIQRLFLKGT
Procedure, shortened: as §1

UniProt E9Q4X7 = biological target: T3, UniProt E9Q4X7
T3 sequence (whole entry): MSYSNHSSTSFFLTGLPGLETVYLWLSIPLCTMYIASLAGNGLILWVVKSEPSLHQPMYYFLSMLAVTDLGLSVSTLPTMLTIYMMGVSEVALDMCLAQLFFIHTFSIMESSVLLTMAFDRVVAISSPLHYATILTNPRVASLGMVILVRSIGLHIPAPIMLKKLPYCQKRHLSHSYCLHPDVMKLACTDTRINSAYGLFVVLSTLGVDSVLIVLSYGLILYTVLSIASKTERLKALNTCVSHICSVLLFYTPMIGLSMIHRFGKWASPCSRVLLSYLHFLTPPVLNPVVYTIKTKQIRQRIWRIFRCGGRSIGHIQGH
Procedure, shortened: as §1

UniProt E9Q546 = biological target: T4, UniProt E9Q546
T4 sequence (whole entry): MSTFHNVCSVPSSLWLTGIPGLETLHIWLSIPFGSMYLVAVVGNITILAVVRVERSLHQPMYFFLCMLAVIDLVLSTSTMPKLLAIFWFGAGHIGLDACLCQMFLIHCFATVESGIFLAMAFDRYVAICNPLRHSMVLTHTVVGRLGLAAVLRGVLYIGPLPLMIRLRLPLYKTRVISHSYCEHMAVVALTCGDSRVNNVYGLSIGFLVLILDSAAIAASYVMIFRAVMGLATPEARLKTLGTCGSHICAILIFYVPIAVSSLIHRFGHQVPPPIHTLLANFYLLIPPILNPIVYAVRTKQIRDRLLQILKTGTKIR
Procedure, shortened: as §1

UniProt E9Q6Z7 = biological target: T5, UniProt E9Q6Z7
T5 sequence (whole entry): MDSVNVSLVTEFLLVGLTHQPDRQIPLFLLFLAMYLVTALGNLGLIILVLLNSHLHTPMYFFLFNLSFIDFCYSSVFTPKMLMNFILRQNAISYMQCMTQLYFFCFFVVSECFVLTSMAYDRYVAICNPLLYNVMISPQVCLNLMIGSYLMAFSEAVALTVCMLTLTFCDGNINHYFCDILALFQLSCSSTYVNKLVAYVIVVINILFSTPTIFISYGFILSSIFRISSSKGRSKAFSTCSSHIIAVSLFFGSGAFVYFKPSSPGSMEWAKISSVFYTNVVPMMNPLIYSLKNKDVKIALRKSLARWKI
Procedure, shortened: as §1

UniProt L7MU75 = biological target: T6, UniProt L7MU75
T6 sequence (whole entry): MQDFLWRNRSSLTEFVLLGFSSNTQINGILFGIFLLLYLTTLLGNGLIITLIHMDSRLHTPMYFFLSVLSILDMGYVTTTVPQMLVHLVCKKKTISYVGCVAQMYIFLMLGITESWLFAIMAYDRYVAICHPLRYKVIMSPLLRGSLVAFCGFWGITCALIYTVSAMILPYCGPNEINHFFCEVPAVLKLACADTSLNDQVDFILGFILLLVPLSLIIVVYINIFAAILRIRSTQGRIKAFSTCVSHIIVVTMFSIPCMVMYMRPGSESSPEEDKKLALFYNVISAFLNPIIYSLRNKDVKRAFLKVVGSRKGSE
Procedure, shortened: as §1

UniProt L7N210 = biological target: T7, UniProt L7N210
T7 sequence (whole entry): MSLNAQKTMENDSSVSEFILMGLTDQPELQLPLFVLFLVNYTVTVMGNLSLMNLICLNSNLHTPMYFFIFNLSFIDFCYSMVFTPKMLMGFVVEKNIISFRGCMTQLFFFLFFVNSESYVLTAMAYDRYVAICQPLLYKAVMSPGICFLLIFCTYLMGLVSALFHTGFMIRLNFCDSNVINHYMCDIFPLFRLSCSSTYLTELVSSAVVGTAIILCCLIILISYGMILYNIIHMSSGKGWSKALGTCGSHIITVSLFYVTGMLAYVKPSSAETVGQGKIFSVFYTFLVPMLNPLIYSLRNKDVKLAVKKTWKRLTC
Procedure, shortened: as §1

UniProt Q3KPB0 = biological target: T8, UniProt Q3KPB0
T8 sequence (whole entry): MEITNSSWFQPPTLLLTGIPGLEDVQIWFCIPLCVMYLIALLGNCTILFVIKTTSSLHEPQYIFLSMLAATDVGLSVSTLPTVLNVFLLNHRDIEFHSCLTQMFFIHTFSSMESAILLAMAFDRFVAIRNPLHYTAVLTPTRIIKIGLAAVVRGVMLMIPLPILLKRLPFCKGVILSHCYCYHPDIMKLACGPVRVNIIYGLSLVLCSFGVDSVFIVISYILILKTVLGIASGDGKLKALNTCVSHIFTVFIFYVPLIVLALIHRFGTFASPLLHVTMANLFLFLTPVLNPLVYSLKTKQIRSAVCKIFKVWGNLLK
Procedure, shortened: as §1

UniProt Q3U0P3 = biological target: T9, UniProt Q3U0P3
T9 sequence (whole entry): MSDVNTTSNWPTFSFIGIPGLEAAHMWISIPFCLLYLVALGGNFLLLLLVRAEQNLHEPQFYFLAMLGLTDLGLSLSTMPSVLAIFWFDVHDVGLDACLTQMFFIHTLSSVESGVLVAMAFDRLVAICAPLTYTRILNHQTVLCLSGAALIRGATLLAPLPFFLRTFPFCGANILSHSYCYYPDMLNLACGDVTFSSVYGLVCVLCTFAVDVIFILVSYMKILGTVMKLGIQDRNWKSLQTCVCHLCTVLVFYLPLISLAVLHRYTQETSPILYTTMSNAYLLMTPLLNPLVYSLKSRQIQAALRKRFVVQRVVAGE
Procedure, shortened: as §1

UniProt Q7TQU8 = biological target: T10, UniProt Q7TQU8
T10 sequence (whole entry): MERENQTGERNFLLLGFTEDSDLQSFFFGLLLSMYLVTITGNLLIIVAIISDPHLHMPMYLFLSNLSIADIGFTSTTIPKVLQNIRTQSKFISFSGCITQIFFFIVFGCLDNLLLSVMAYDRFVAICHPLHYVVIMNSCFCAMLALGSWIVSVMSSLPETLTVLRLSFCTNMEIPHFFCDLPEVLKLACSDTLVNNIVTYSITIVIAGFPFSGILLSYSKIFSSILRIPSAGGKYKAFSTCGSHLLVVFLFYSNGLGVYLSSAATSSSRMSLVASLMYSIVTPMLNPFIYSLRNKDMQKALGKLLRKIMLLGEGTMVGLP
Procedure, shortened: as §1

UniProt Q7TR79 = biological target: T11, UniProt Q7TR79
T11 sequence (whole entry): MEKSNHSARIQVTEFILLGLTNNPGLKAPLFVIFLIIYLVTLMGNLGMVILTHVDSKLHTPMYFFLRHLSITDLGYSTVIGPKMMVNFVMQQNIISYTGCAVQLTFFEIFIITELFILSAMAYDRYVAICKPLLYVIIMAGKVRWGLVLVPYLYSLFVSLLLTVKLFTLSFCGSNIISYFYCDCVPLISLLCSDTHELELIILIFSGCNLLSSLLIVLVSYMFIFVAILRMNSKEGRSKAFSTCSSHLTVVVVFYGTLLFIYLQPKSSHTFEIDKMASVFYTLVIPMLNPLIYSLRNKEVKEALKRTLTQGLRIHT
Procedure, shortened: as §1

UniProt B2RVX8 = biological target: T12, UniProt B2RVX8
T12 sequence (whole entry): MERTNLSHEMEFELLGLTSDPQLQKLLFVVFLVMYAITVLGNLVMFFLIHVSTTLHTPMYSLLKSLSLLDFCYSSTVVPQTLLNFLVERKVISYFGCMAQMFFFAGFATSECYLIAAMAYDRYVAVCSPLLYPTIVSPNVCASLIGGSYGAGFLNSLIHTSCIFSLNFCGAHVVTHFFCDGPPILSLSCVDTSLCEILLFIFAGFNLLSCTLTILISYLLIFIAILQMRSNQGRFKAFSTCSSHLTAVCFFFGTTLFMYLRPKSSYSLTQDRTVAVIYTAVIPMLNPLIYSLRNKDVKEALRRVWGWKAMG
Procedure, shortened: as §1

UniProt K7N609 = biological target: T13, UniProt K7N609
T13 sequence (whole entry): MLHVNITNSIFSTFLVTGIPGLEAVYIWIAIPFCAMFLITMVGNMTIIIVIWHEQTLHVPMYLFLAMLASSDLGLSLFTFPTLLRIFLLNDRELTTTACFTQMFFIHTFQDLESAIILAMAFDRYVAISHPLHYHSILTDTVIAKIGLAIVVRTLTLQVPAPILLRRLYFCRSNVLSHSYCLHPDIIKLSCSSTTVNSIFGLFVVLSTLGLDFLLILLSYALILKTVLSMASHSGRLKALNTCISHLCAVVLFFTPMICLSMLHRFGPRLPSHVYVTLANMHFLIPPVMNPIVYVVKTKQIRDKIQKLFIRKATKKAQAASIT
Procedure, shortened: as §1

UniProt Q7TQV4 = biological target: T14, UniProt Q7TQV4
T14 sequence (whole entry): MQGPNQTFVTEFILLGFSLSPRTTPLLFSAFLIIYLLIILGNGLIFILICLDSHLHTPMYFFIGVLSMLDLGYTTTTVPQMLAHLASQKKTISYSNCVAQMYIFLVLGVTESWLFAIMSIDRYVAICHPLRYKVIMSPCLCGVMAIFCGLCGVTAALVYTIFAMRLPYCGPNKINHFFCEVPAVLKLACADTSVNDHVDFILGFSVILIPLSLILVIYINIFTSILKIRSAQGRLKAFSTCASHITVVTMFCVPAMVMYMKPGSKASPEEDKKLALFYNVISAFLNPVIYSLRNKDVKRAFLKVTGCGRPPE
Procedure, shortened: as §1

UniProt Q7TR71 = biological target: T15, UniProt Q7TR71
T15 sequence (whole entry): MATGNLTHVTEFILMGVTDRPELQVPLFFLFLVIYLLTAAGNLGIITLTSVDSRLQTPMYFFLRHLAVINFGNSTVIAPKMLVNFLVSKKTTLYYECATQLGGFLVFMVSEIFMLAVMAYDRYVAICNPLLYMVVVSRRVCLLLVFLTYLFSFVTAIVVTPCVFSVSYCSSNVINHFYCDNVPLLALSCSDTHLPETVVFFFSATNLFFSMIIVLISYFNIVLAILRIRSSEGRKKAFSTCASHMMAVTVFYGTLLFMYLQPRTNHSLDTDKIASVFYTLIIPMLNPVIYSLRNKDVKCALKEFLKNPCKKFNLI
Procedure, shortened: as §1

UniProt Q7TRA3 = biological target: T16, UniProt Q7TRA3
T16 sequence (whole entry): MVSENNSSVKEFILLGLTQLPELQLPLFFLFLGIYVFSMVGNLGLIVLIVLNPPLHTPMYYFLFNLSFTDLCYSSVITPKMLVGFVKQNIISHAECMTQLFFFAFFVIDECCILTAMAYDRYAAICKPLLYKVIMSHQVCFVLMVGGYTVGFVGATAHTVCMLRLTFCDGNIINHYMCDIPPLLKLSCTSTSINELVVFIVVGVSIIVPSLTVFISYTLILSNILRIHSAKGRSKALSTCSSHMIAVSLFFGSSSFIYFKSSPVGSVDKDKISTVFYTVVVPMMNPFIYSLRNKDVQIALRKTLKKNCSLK
Procedure, shortened: as §1

UniProt Q7TRE4 = biological target: T17, UniProt Q7TRE4
T17 sequence (whole entry): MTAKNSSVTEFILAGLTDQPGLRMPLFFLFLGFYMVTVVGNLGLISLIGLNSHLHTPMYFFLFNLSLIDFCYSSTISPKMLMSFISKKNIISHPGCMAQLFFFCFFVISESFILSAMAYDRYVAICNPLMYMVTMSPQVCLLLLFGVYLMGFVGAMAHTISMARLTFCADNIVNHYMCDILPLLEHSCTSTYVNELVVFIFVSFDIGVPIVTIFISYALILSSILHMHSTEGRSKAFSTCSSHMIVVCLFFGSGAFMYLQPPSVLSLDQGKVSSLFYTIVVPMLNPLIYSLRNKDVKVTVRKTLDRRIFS
Procedure, shortened: as §1

Measured: odorant receptor agonist call;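 also: active if original authors judged signal statistically different from baseline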

CCCCCCC(Br)C(=O)O (stereo not given)
not listed: UniProt B2RVX8 | UniProt K7N609 | UniProt Q7TQV4 | UniProt Q7TR71 | UniProt Q7TRA3 | UniProt Q7TRE4
inactive: all other assays above

Oc1ccccc1Br
not listed: UniProt B2RVX8 | UniProt K7N609 | UniProt Q7TQV4 | UniProt Q7TR71 | UniProt Q7TRA3 | UniProt Q7TRE4
inactive: all other assays above

C=CCc1ccccc1
inactive: UniProt B2RVX8 | UniProt E9Q546 | UniProt K7N609 | UniProt L7N210 | UniProt Q7TQV4 | UniProt Q7TR71 | UniProt Q7TRA3 | UniProt Q7TRE4
